An excerpt weighted towards active compounds, which were near 2.8% of everything screened.
RAM inhibit – inhibitors of the yeast RAM network, primary screen, dse1pr::URA3 reporter, 5-FOA selection | hit rate 1.8% among 190,000 | AID 868, 2007 | S. cerevisiae dse1pr::URA3 reporter, 5-FOA growth OD615, 2 d; analog-sensitive cbk1-as2 kinase mutant strain | inhibition, % at 50 µM;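 active = inhibition above a set limit, 3 SD over mean compound inhibition, cut at about 8.4% in these data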;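 also: 0% = DMSO-only wells with no growth and 100% = 10 µM 1-NA-PP1 full growth; inhibition rescues growth on 5-FOA so higher OD means more RAM inhibition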
Yeast lifespan up – compounds extending yeast replicative lifespan, primary screen, S. cerevisiae, OD615 | S. cerevisiae growth with nicotinamide; deaD strain in restrictive glucose medium | hit rate 0.68% among 130,000 | inhibition of the nicotinamide effect, % at 10 µM;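 active = inhibition above a set limit, placed 3 SD over the median of all compounds, cut at about 26% in these data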;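 also: 0% = nicotinamide-treated wells and 100% = cells grown without nicotinamide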
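Test system: DeaD-strain S. cerevisiae / Buffer or medium: restrictive glucose medium / Also added: nicotinamide 1.5 mM / Doses: one concentration, 10 µM, DMSO 0.25% / Schedule: 48 h at 30 °C / Signal: OD615 measurement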
TNAP act hi DEA – TNAP activators at high phosphate acceptor level, primary screen, biochemical, luminescence, uHTS; Alkaline phosphatase, tissue-nonspecific isozyme (Homo sapiens), P05186; purified TNAP, CDP-star luminescence, 1 M DEA, 30 min; active compounds read high; 0 = EDTA background, 1 = DMSO-only activity; activation factor at 20 µM; 200,000 tested, under 10 active; AID 1136, 2008;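 active = activation factor at least 2 at 20 µM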
Target sequence (P05186 whole entry, looked up): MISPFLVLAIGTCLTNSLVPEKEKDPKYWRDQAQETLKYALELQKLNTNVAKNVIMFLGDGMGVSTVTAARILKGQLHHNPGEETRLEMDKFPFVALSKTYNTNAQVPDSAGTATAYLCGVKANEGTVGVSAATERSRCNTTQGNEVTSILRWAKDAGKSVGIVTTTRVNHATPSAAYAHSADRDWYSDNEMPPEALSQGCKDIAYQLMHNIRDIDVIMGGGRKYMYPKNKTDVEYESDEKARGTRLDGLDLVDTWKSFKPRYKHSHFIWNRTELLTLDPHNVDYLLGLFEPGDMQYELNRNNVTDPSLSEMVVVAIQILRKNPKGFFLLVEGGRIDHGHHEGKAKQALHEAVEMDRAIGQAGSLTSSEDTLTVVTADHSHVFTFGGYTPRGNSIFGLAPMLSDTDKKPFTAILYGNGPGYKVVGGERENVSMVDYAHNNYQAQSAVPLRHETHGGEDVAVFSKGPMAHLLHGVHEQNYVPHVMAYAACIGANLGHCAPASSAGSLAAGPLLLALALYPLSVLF
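Dosing: 20 µM single point. System: human TNAP. Amount: TNAP 1/800 final. Incubation: 30 min, room temperature. Read-out: TNAP activation factor scaled between EDTA and DMSO control wells. Signal: luminescence from CDP-star hydrolysis. Medium: 1 M DEA, pH 9.8, Mg2+, Zn2+. Control set: EDTA negative control, DMSO positive control.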
TNAP inh hi DEA – human TNAP enzyme inhibitors, primary screen, biochemical, luminescent, high phosphate acceptor level, uHTS; AID 1135, 2008; inhibition, % at 20 µM; purified TNAP, CDP-star luminescence, 1 M DEA; Alkaline phosphatase, tissue-nonspecific isozyme (Homo sapiens), P05186; hit rate 0.03% among 200,000;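 active = over 50% inhibition of tissue-nonspecific alkaline phosphatase at 20 µM in the single-dose screen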;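 also: plate controls were DMSO wells for no effect and EDTA-quenched wells as full inhibition for full effect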
TNAP inh no acc – human TNAP enzyme inhibitors, primary screen, biochemical, luminescent, no phosphate acceptor, uHTS; purified TNAP, CDP-star luminescence, 30 min; inhibition, % at 20 µM; hit rate 0.26% among 200,000;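 active = tissue-nonspecific alkaline phosphatase inhibition above about 50% at 20 µM in the single-dose screen, limit read from the data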;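 also: 0% = DMSO negative control and 100% = EDTA positive control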
Yeast growth inh – growth inhibitors of yeast BB579 in restrictive medium, primary screen, yeast lifespan-shortening project, S. cerevisiae; OD615, 48 h; inhibition, % at 10 µM; hit rate 0.51% among 140,000; AID 804, 2007;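 active = inhibition above a set limit, 3 SD over the mean compound inhibition, cut at about 44% in these data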
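Test system: S. cerevisiae DeaD strain BB579 yeast; Medium: restrictive CSMM-D medium; Compound: one dose, 10 µM compound with 0.25% DMSO; Incubation: 4 h cell preincubation, 48 h compound exposure, 30 °C humidified; Signal: OD at 615 nm; Benchmarks: amphotericin B at 10 µg/mL as positive control.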
RAM efflux-def – 5-FOA growth of efflux-deficient control yeast, dose response, counter-screen for RAM network inhibitor project, S. cerevisiae, OD615. shares compounds with RAM inhibit. S. cerevisiae efflux-deficient reporter strain, 5-FOA growth OD615, 2 days. max inhibition, %. 1,200 tested, under 10 active. AID 1305, 2008; call rule not given here;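 also: plate controls were vehicle for no effect and reference inhibitor for full effect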
Active calls of the source: *; · = no result given.

SMILES	RAM inhibit	Yeast lifespan up	TNAP act hi DEA	TNAP inh hi DEA	TNAP inh no acc	Yeast growth inh	RAM efflux-def
COc1ccc(/C=N/N=C2\SC(CC(=O)O)C(=O)N2c2ccccc2)cc1 (stereo unspecified)	4	4	1.1	-6	-6	-7	·
C/C(=N\OC(=O)c1ccc(Cl)cc1)c1sc(-c2ccccc2)nc1C	12*	5	1.1	-7	2	-29	4
CC(=O)NC(Cc1ccccc1)C(=O)NC1CCN(C(=O)NC2CCCCC2)CC1 (stereo unspecified)	1	-5	1	0	-7	1	·
CCCc1nn(C)c(C(=O)Nc2ccc(C(C)(C)C)cc2)c1Cl	13*	12	1	-5	-7	-31	4
COc1ccc(-c2ccc(-c3noc(-c4ccccc4)n3)c(OC)n2)cc1	13*	-7	1	-2	-9	-47	5
CC(C)CN(C#N)c1nc(N2CCOCC2)nc(N2CCOCC2)n1	3	-3	1	-4	-4	-31	·
O=C(CCSc1nc(-c2ccc3c(c2)OCO3)cc(C(F)(F)F)n1)NCc1ccccc1	8	·	1	2	-4	-43	·
COC(=O)c1c(CSc2ccc(C)c(C)c2)noc1C(=O)NCc1ccc(OC)cc1	12*	1	1	-4	-5	-37	2
COc1ccc(C(=O)NC(=S)NCc2ccccc2)cc1	2	-26	1	-2	-4	-38	·
CCCCCCOC(=O)CCc1c(C)nc(N)[nH]c1=O	2	4	1	-5	-2	-24	·
COc1ccc(C(=O)/C=C/c2ccc(OC)c(COc3ccc(F)cc3)c2)cc1	18*	3	1	-5	-4	-33	3
CSc1ccc(Cl)c(C(=O)NCCOc2ccccc2)c1	1	-31	1.1	-6	-12	-30	·
Cc1ccc(S(=O)(=O)N2CCC(C(=O)NCc3ccncc3)CC2)cc1	1	0	1	-4	-11	-64	·
CCN(CC)S(=O)(=O)c1cccc(-c2nnc(SCCCC(=O)c3ccc(F)cc3)o2)c1	13*	4	1	-3	-4	-45	3
O=C(O)C(Cc1ccccc1)N1C(=O)/C(=C/c2cccs2)SC1=S (stereo unspecified)	15*	·	1	-2	1	·	2
CCOC(=O)C1=C(C)N(CC(C)C)C(=O)C1	3	·	1.1	-6	-11	·	·
C/C(=N\NC(=S)Nc1ccccc1C)c1ccc(O)cc1	0	·	0.9	6	-6	·	·
CC(C)Oc1cccc(C(=O)NC(=S)Nc2ccc(Cl)c(C(=O)O)c2)c1	8	-16	1	-2	-5	-16	·
CCCN(CCC)C(=O)CC(c1ccccc1)c1ccc(C)cc1O (stereo unspecified)	0	-3	1	-2	-2	-19	·
CCCNS(=O)(=O)c1ccc(CCC(=O)Nc2cc(Cl)ccc2Oc2ccccc2)cc1	12*	·	1.1	-9	-26	-30	5
COc1ccc(/C=N/OCC(=O)NC(c2ccccc2)c2ccccc2)c(OC)c1	12*	3	1.1	-7	-13	-18	3
CCn1ncc(Cl)c1C(=O)Nc1cc(Cl)ccc1Cl	1	-16	1	-2	-6	-49	·
COc1ccc(NS(=O)(=O)c2cc(NC(=O)CCSc3ccccc3)ccc2OC)cc1	6	-4	1.1	-6	-27	-25	·
N=C1/C(=C/c2cccn2Cc2ccc(F)cc2)C(=O)N=C2SC=CN12	5	·	0.9	10	7	·	·
Nc1ccc(C(=O)c2cccs2)cc1[N+](=O)[O-]	13*	·	1	4	2	·	13
SMILES	RAM inhibit	Yeast lifespan up	TNAP act hi DEA	TNAP inh hi DEA	TNAP inh no acc	Yeast growth inh	RAM efflux-def
CCCCOc1ccc(S(=O)(=O)Nc2cc(OC)ccc2OC)cc1	11*	-1	1	2	-5	-34	2
O=C(NCc1ccccc1)c1cccc(COc2ccc3c(c2)CCC3)c1	12*	2	1	1	-18	-31	7
O=C(NC1CCCC1)C(c1cccs1)N(C(=O)c1ccno1)c1ccccc1 (stereo unspecified)	7	1	1	-3	-11	-68	·
Cc1ccc2nc(-c3ccc(NC(=O)CSc4nccc(=O)[nH]4)cc3)sc2c1	12*	·	1	-4	-16	·	3
C=CCSC1=N/C(=C/c2ccsc2)C(=O)N1c1ccccc1	14*	0	1	-1	-25	-51	2
Cn1c(N=Nc2ccc(N3CCOCC3)cc2)[n+](C)c2ccccc21	13*	·	0.5	47	50	·	16
COc1cccc(C(=O)O/N=C/c2ccc(Sc3ccc(C)cc3)nc2)c1	8	5	1	-5	-21	-42	·
CCn1nnc(-c2ccccc2NS(=O)(=O)c2ccc(S(=O)(=O)N(C)C3CCCCC3)cc2)n1	7	0	1	-2	-12	-47	·
COc1cc(C2/C(=C(/O)c3ccc(F)cc3)C(=O)C(=O)N2CCCC(=O)O)ccc1O (stereo unspecified)	2	-20	1	0	0	-28	·
Cc1ccc(Sc2ncnc3onc(C)c23)c(C)c1	2	·	1	-2	0	·	·
CC(C)Oc1cccc(C(=O)NC(=S)Nc2cccc(C(F)(F)F)c2)c1	12*	-4	1	2	-2	-32	2
Cn1nc(C(F)(F)F)c(/C=N/OC(=O)c2ccccc2Cl)c1SCc1ccccc1Cl	12*	7	1	0	-11	-30	3
CN(Cc1ccccc1)C(=O)c1[nH]cnc1C(=O)N[C@@H](Cc1ccccc1)C(=O)OCc1ccccc1	12*	·	1	-4	0	·	3
CN(C)S(=O)(=O)N1CCC(c2ccc(F)cc2)C(COc2ccc3c(c2)OCO3)C1 (stereo unspecified)	17*	1	1	-3	-8	-6	4

Bioassay records (PubChem)
